The source made the active and inactive calls. The rule behind the calls is not given here.
Tests used:
Type in all cases: functional
[1] = test system: A549; assay: Cytotoxicity against human A549 cells assessed as inhibition of cell growth at 10 uM after 48 hrs by SRB assay relative to control; conditions: A549, 48 h, read-out: GI
Procedure, shortened: (§1)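 SRB protein assay in DMEM with 10% FBS at 37 °C, 5% CO2, 100% relative humidity. Cells seeded in 96-well plates, incubated 24 h, then exposed to drug at 10 µM for 48 h and processed per standard protocol. Absorbance read at 560 nm; growth percentage calculated for test wells relative to control wells.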

[2] = test system: IMR-32; assay: Cytotoxicity against human IMR32 cells after 48 hrs assessed as inhibition of cell growth at 10 uM after 48 hrs by SRB assay relative to control; conditions: IMR-32, 48 h, read-out: GI; procedure, shortened: as §1
[3] = test system: MCF7; assay: Cytotoxicity against human MCF7 cells after 48 hrs assessed as inhibition of cell growth at 10 uM after 48 hrs by SRB assay relative to control; conditions: MCF7, 48 h, read-out: GI; procedure, shortened: as §1
[4] = test system: PC-3; assay: Cytotoxicity against human PC3 cells after 48 hrs assessed as inhibition of cell growth at 10 uM after 48 hrs by SRB assay relative to control; conditions: PC-3, 48 h, read-out: GI; procedure, shortened: as §1
[5] = test system: CCRF-CEM; assay: Growth inhibition of human CCRF-CEM cells after 48 hrs by SRB assay
Procedure, shortened: (§2)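 NCI 60-cell-line screen: after preliminary screening, tested at five dose concentrations on 59 human tumour lines covering leukemia, lung, colon, CNS, melanoma, ovarian, renal, prostate and breast.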

[6] = test system: MOLT-4; assay: Growth inhibition of human MOLT4 cells after 48 hrs by SRB assay; conditions: MOLT-4, 48 h; procedure, shortened: as §2
[7] = test system: SR; assay: Growth inhibition of human SR cells after 48 hrs by SRB assay
Procedure, shortened: (§3)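 NCI 60-cell-line panel, five-dose testing after preliminary screen; sulforhodamine B protein assay in DMEM with 10% FBS, 37 °C, 5% CO2, 100% humidity. Cells seeded and incubated 24 h before compound addition, then exposed 48 h. Absorbance read at 560 nm; growth percentage relative to control wells; GI50 taken as concentration giving 50% growth inhibition.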

[8] = test system: A549; assay: Growth inhibition of human A549 cells after 48 hrs by SRB assay; conditions: A549, 48 h; procedure, shortened: as §2
[9] = test system: EKVX; assay: Growth inhibition of human EKVX cells after 48 hrs by SRB assay; procedure, shortened: as §2
[10] = test system: HOP-62; assay: Growth inhibition of human HOP62 cells after 48 hrs by SRB assay; conditions: HOP-62, 48 h; procedure, shortened: as §2
[11] = test system: HOP-92; assay: Growth inhibition of human HOP92 cells after 48 hrs by SRB assay; conditions: HOP-92, 48 h; procedure, shortened: as §2
[12] = test system: NCI-H226; assay: Growth inhibition of human NCI-H226 cells after 48 hrs by SRB assay; conditions: NCI-H226, 48 h; procedure, shortened: as §2
[13] = test system: NCI-H23; assay: Growth inhibition of human NCI-H23 cells after 48 hrs by SRB assay; conditions: NCI-H23, 48 h; procedure, shortened: as §2
[14] = test system: NCI-H322M; assay: Growth inhibition of human NCI-H322M cells after 48 hrs by SRB assay; procedure, shortened: as §2
[15] = test system: HCC 2998; assay: Growth inhibition of human HCC2998 cells after 48 hrs by SRB assay; procedure, shortened: as §2
[16] = test system: HCT-116; assay: Growth inhibition of human HCT116 cells after 48 hrs by SRB assay; conditions: HCT-116, 48 h; procedure, shortened: as §2
[17] = test system: HT-29; assay: Growth inhibition of human HT-29 cells after 48 hrs by SRB assay; conditions: HT-29, 48 h; procedure, shortened: as §2
[18] = test system: KM12; assay: Growth inhibition of human KM12 cells after 48 hrs by SRB assay; conditions: KM12, 48 h; procedure, shortened: as §2
[19] = test system: SF-295; assay: Growth inhibition of human SF295 cells after 48 hrs by SRB assay; conditions: SF-295, 48 h; procedure, shortened: as §3
[20] = test system: SNB-75; assay: Growth inhibition of human SNB75 cells after 48 hrs by SRB assay; conditions: SNB-75, 48 h; procedure, shortened: as §3
[21] = test system: Malme-3M; assay: Growth inhibition of human MALME-3M cells after 48 hrs by SRB assay; procedure, shortened: as §2
[22] = test system: M14; assay: Growth inhibition of human M14 cells after 48 hrs by SRB assay; conditions: M14, 48 h; procedure, shortened: as §2
[23] = test system: SK-MEL-2; assay: Growth inhibition of human SK-MEL-2 cells after 48 hrs by SRB assay; conditions: SK-MEL-2, 48 h; procedure, shortened: as §3
[24] = test system: SK-MEL-28; assay: Growth inhibition of human SK-MEL-28 cells after 48 hrs by SRB assay; procedure, shortened: as §3
[25] = test system: OVCAR-5; assay: Growth inhibition of human OVCAR5 cells after 48 hrs by SRB assay; procedure, shortened: as §2
[26] = test system: OVCAR-4; assay: Growth inhibition of human OVCAR4 cells after 48 hrs by SRB assay; conditions: OVCAR-4, 48 h; procedure, shortened: as §2
[27] = test system: OVCAR-8; assay: Growth inhibition of human OVCAR8 cells after 48 hrs by SRB assay; conditions: OVCAR-8, 48 h; procedure, shortened: as §2
[28] = test system: NCI/ADR-RES; assay: Growth inhibition of human NCI/ADR-RES cells after 48 hrs by SRB assay; procedure, shortened: as §2
[29] = test system: SK-OV-3; assay: Growth inhibition of human SKOV3 cells after 48 hrs by SRB assay; conditions: SK-OV-3, 48 h; procedure, shortened: as §3
[30] = test system: 786-0; assay: Growth inhibition of human 786-0 cells after 48 hrs by SRB assay; conditions: 786-0, 48 h; procedure, shortened: as §2
[31] = test system: A498; assay: Growth inhibition of human A498 cells after 48 hrs by SRB assay; conditions: A498, 48 h; procedure, shortened: as §2
[32] = test system: SN12C; assay: Growth inhibition of human SN12C cells after 48 hrs by SRB assay; procedure, shortened: as §3
[33] = test system: TK-10; assay: Growth inhibition of human TK10 cells after 48 hrs by SRB assay; conditions: TK-10, 48 h; procedure, shortened: as §3
[34] = test system: PC-3; assay: Growth inhibition of human PC3 cells after 48 hrs by SRB assay; conditions: PC-3, 48 h; procedure, shortened: as §2
[35] = test system: DU-145; assay: Growth inhibition of human DU145 cells after 48 hrs by SRB assay; conditions: DU-145, 48 h; procedure, shortened: as §2
[36] = test system: MCF7; assay: Growth inhibition of human MCF7 cells after 48 hrs by SRB assay; conditions: MCF7, 48 h; procedure, shortened: as §2
[37] = test system: MDA-MB-231; assay: Growth inhibition of human MDA-MB-231 cells after 48 hrs by SRB assay; conditions: MDA-MB-231, 48 h; procedure, shortened: as §2
[38] = test system: Hs-578T; assay: Growth inhibition of human Hs578T cells after 48 hrs by SRB assay; procedure, shortened: as §2
[39] = test system: BT-549; assay: Growth inhibition of human BT549 cells after 48 hrs by SRB assay; conditions: BT-549, 48 h; procedure, shortened: as §2
[40] = test system: T47D; assay: Growth inhibition of human T47D cells after 48 hrs by SRB assay; procedure, shortened: as §3
[41] = test system: MDA-MB-468; assay: Growth inhibition of human MDA-MB-468 cells after 48 hrs by SRB assay; conditions: MDA-MB-468, 48 h; procedure, shortened: as §2
[42] = test system: MCF7; assay: Cell cycle arrest in human MCF7 cells assessed as accumulation at G1 phase at 4 uM after 24 hrs by FACS analysis (reference value: 58.33%)
[43] = test system: MCF7; assay: Cell cycle arrest in human MCF7 cells assessed as accumulation at S phase at 4 uM after 24 hrs by FACS analysis (reference value: 6.79%)
[44] = test system: SW-620; assay: Growth inhibition of human SW620 cells after 48 hrs by SRB assay; procedure, shortened: as §3

Structure (SMILES): COc1ccc(/C=C\c2cc(OC)c(OC)c(OC)c2)cc1OCC(=O)Nc1nc2ccc(F)cc2s1
- inhibition of growth at 10 µM [1]: 44%
- inhibition of growth at 10 µM [2]: 77%
- inhibition of growth at 10 µM [3]: 56%
- inhibition of growth at 10 µM [4]: 32%
- GI50 [5]: 3.7 µM
- GI50 [6]: 3.07 µM
- GI50 [7]: 2.19 µM
- GI50 [8]: 5.99 µM
- GI50 [9]: 5.72 µM
- GI50 [10]: 5.7 µM
- GI50 [11]: 5.73 µM
- GI50 [12]: 5.6 µM
- GI50 [13]: 4.26 µM
- GI50 [14]: inactive
- GI50 [15]: inactive
- GI50 [16]: 4.48 µM
- GI50 [17]: 9.63 µM
- GI50 [18]: 4.78 µM
- GI50 [19]: 4.29 µM
- GI50 [20]: 4.39 µM
- GI50 [21]: 5.22 µM
- GI50 [22]: 6.82 µM
- GI50 [23]: 8.46 µM
- GI50 [24]: inactive
- GI50 [25]: inactive
- GI50 [26]: 7.3 µM
- GI50 [27]: 7.15 µM
- GI50 [28]: 2.55 µM
- GI50 [29]: 8 µM
- GI50 [30]: 7.12 µM
- GI50 [31]: 6.25 µM
- GI50 [32]: 4.61 µM
- GI50 [33]: 9.89 µM
- GI50 [34]: 6.74 µM
- GI50 [35]: 8.97 µM
- GI50 [36]: 2.3 µM
- GI50 [37]: 9.34 µM
- GI50 [38]: inactive
- GI50 [39]: 16.7 µM
- GI50 [40]: 3.39 µM
- GI50 [41]: 3.68 µM
- Activity [42]: 44.28%
- Activity [43]: 13.64%
- GI50 [44]: inactive

Reference: ChEMBL document CHEMBL2086239, “Synthesis and biological evaluation of combretastatin-amidobenzothiazole conjugates as potential anticancer agents” (Eur J Med Chem, 2012)
